Reference: ChEMBL document CHEMBL4190388, “Discovery and Optimization of Indolyl-Containing 4-Hydroxy-2-Pyridone Type II DNA Topoisomerase Inhibitors Active against Multidrug Resistant Gram-negative Bacteria” (J Med Chem, 2018)
≈ marks a conversion by molar mass, not a printed value.

Key:
Escherichia coli [1] = assay: Antibacterial activity against fluoroquinolone resistant Escherichia coli SKM18 by CLSI M100-S17 protocol based method; assay type: functional
Escherichia coli [2] = assay: Antibacterial activity against wild type Escherichia coli ATCC 25922 by CLSI M100-S17 protocol based method; assay type: functional
Escherichia coli [3] = assay: Antibacterial activity against quinolone resistance Escherichia coli isolate ELZ4251 harboring gyrA/parC mutant by CLSI M100-S17 protocol based method; assay type: functional
Acinetobacter baumannii [4] = assay: Antibacterial activity against wild type Acinetobacter baumannii ATCC BAA-747 by CLSI M100-S17 protocol based method; assay type: functional
Acinetobacter baumannii [5] = assay: Antibacterial activity against fluoroquinolone resistant Acinetobacter baumannii isolate MMX2240 by CLSI M100-S17 protocol based method; assay type: functional
Klebsiella pneumoniae = assay: Antibacterial activity against wild type Klebsiella pneumoniae ATCC 35657 by CLSI M100-S17 protocol based method; assay type: functional
Escherichia coli [6] = assay: Antibacterial activity against wild type Escherichia coli ATCC 25922 in presence of HSA by CLSI M100-S17 protocol based method; assay type: functional
Escherichia coli [7] = assay: Selectivity ratio of MIC for wild type Escherichia coli ATCC 25922 in presence of HSA to MIC for wild type Escherichia coli ATCC 25922; assay type: functional
[8] = Fraction unbound in mouse plasma at 1 uM by equilibrium dialysis method; assay type: ADME, cell-free
Escherichia coli [9] = assay: Antibacterial activity against Escherichia coli infected in cyclophosphamide treated neutropenic CD1 mouse septicemia model assessed as mouse survival at 20 mg/kg, iv dosed at 1 hr post infection followed by redosing at 5 hrs post infection measured at 96 hrs post infection relative to control; assay type: functional
In short: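 Female CD-1 mice were made neutropenic with cyclophosphamide ip, 150 mg/kg on day −4 and 100 mg/kg on day −1. […] Compound was given iv in 3% DMSO/saline at 1 and 5 h postinfection, n = 6 per group. Percent survival was scored at 96 h postinfection.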

Escherichia coli [10] = assay: Antibacterial activity against quinolone resistant Escherichia coli by broth microdilution method; assay type: functional; details: Escherichia coli; for MIC: read-out: MIC
In short: (§1)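 MICs were determined by CLSI broth methods, except that organisms were grown in brain–heart–infusion medium. The panel comprised wild-type and resistant E. coli and A. baumannii strains, including 12 strains whose details are given by reference.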

Escherichia coli [11] = assay: Antibacterial activity against wild type Escherichia coli by broth microdilution method; assay type: functional; in short: as §1
Escherichia coli [12] = assay: Antibacterial activity against beta-lactam resistant Escherichia coli by broth microdilution method; assay type: functional; details: Escherichia coli; for MIC: read-out: MIC; in short: as §1
Escherichia coli [13] = assay: Antibacterial activity against aminoglycoside resistant Escherichia coli by broth microdilution method; assay type: functional; details: Escherichia coli; for MIC: read-out: MIC; in short: as §1
Escherichia coli [14] = assay: Antibacterial activity against multidrug resistant Escherichia coli by broth microdilution method; assay type: functional; details: Escherichia coli; for MIC: read-out: MIC; in short: as §1
Acinetobacter baumannii [15] = assay: Antibacterial activity against wild type Acinetobacter baumannii by broth microdilution method; assay type: functional; in short: as §1
Acinetobacter baumannii [16] = assay: Antibacterial activity against aminoglycoside resistant Acinetobacter baumannii by broth microdilution method; assay type: functional; details: Acinetobacter baumannii; in short: as §1
Acinetobacter baumannii [17] = assay: Antibacterial activity against quinolone resistant Acinetobacter baumannii by broth microdilution method; assay type: functional; details: Acinetobacter baumannii; in short: as §1
Acinetobacter baumannii [18] = assay: Antibacterial activity against beta-lactam resistant Acinetobacter baumannii by broth microdilution method; assay type: functional; details: Acinetobacter baumannii; in short: as §1
Acinetobacter baumannii [19] = assay: Antibacterial activity against carbapenem resistant Acinetobacter baumannii by broth microdilution method; assay type: functional; details: Acinetobacter baumannii; in short: as §1
Acinetobacter baumannii [20] = assay: Antibacterial activity against multidrug resistant Acinetobacter baumannii by broth microdilution method; assay type: functional; details: Acinetobacter baumannii; in short: as §1
Mus musculus [21] = assay: Terminal half life in CD1 mouse plasma at 10 mg/kg, iv by LC-MS/MS analysis; assay type: ADME, organism-based; details: in vivo
Mus musculus [22] = assay: AUC (0 to 24 hrs) in CD1 mouse plasma at 10 mg/kg, iv by LC-MS/MS analysis; assay type: ADME, organism-based; set-up: time < 24 hr, dose 10 mg/kg, route intravenous; details: in vivo
In short: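 CD-1 mice given a single 10 mg/kg iv dose (n = 3), in either 10% DMSO plus 1% Tween 80 in pH 8.0 phosphate buffer or 20% (2-hydroxypropyl)-β-cyclodextrin in pH 4.0 citrate buffer; plasma exposure measured.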

Mus musculus [23] = assay: Volume of distribution at steady state in CD1 mouse plasma at 10 mg/kg, iv by LC-MS/MS analysis; assay type: ADME, organism-based; details: in vivo

In the case of Cn1c(CN2CCCC2)cc2cc3c(cc21)OCCc1c-3[nH]c(=O)c(C(=O)O)c1O, the MIC (Escherichia coli [1]) is reported as 1 µg/mL (≈ 2.44 µM), the MIC (Escherichia coli [2]) is reported as 2 µg/mL (≈ 4.88 µM) and the MIC (Escherichia coli [3]) is reported as 3.1 µg/mL (≈ 7.57 µM). For the same molecule, the MIC (Acinetobacter baumannii [4]) was 3.9 µg/mL (≈ 9.53 µM), the MIC (Acinetobacter baumannii [5]) was 7.8 µg/mL (≈ 19.1 µM) and the MIC (Klebsiella pneumoniae) was 2 µg/mL (≈ 4.88 µM). For the same molecule, the MIC (Escherichia coli [6]) was 3.9 µg/mL, the Ratio (Escherichia coli [7]) was 2 - 4 and the Fu [8] was 0.18. The survival at 20 mg/kg (Escherichia coli [9]) was 83%, the MIC50 (Escherichia coli [10]) was 0.5 µg/mL (≈ 1.22 µM) and the MIC90 (Escherichia coli [10]) was 1 µg/mL (≈ 2.44 µM). The MIC (Escherichia coli [10]) was 0.25 to 1 µg/mL (≈ 0.611 to 2.44 µM), the MIC50 (Escherichia coli [11]) was 0.5 µg/mL (≈ 1.22 µM) and the MIC90 (Escherichia coli [11]) was 1 µg/mL (≈ 2.44 µM). It also gave an MIC50 (Escherichia coli [12]) of 0.5 µg/mL (≈ 1.22 µM), an MIC90 (Escherichia coli [12]) of 1 µg/mL (≈ 2.44 µM) and an MIC (Escherichia coli [12]) of 0.25 to 1 µg/mL (≈ 0.611 to 2.44 µM). It also gave an MIC50 (Escherichia coli [13]) of 0.5 µg/mL (≈ 1.22 µM), an MIC90 (Escherichia coli [13]) of 1 µg/mL (≈ 2.44 µM) and an MIC (Escherichia coli [13]) of 0.25 to 1 µg/mL (≈ 0.611 to 2.44 µM). For the same molecule, the MIC50 (Escherichia coli [14]) was 0.5 µg/mL (≈ 1.22 µM), the MIC90 (Escherichia coli [14]) was 1 µg/mL (≈ 2.44 µM) and the MIC (Escherichia coli [14]) was 0.25 to 1 µg/mL (≈ 0.611 to 2.44 µM). The MIC50 (Acinetobacter baumannii [15]) was 2 µg/mL (≈ 4.88 µM), the MIC90 (Acinetobacter baumannii [15]) was 8 µg/mL (≈ 19.5 µM) and the MIC50 (Acinetobacter baumannii [16]) was 2 µg/mL (≈ 4.88 µM). It also gave an MIC90 (Acinetobacter baumannii [16]) of 8 µg/mL (≈ 19.5 µM), an MIC (Acinetobacter baumannii [16]; read-out: MIC) of 0.12 to 16 µg/mL (≈ 0.293 to 39.1 µM) and an MIC50 (Acinetobacter baumannii [17]) of 2 µg/mL (≈ 4.88 µM). It also gave an MIC90 (Acinetobacter baumannii [17]) of 8 µg/mL (≈ 19.5 µM), an MIC (Acinetobacter baumannii [17]; read-out: MIC) of 0.12 to 16 µg/mL (≈ 0.293 to 39.1 µM) and an MIC50 (Acinetobacter baumannii [18]) of 2 µg/mL (≈ 4.88 µM). It also gave an MIC90 (Acinetobacter baumannii [18]) of 8 µg/mL (≈ 19.5 µM), an MIC (Acinetobacter baumannii [18]; read-out: MIC) of 0.12 to 16 µg/mL (≈ 0.293 to 39.1 µM) and an MIC50 (Acinetobacter baumannii [19]) of 2 µg/mL (≈ 4.88 µM). The MIC90 (Acinetobacter baumannii [19]) was 8 µg/mL (≈ 19.5 µM), the MIC (Acinetobacter baumannii [19]; read-out: MIC) was 0.12 to 16 µg/mL (≈ 0.293 to 39.1 µM) and the MIC50 (Acinetobacter baumannii [20]) was 2 µg/mL (≈ 4.88 µM). It also gave an MIC90 (Acinetobacter baumannii [20]) of 8 µg/mL (≈ 19.5 µM) and an MIC (Acinetobacter baumannii [20]; read-out: MIC) of 0.12 to 16 µg/mL (≈ 0.293 to 39.1 µM).

Molecule CN(C)Cc1cc2cc3c(cc2n1C)OCCc1c-3[nH]c(=O)c(C(=O)O)c1O has an MIC (Escherichia coli [1]) of 1 µg/mL (≈ 2.61 µM), an MIC (Escherichia coli [2]) of 1 µg/mL (≈ 2.61 µM) and an MIC (Escherichia coli [3]) of 1.6 µg/mL (≈ 4.17 µM). For the same molecule, the MIC (Acinetobacter baumannii [4]) was 2 µg/mL (≈ 5.22 µM), the MIC (Acinetobacter baumannii [5]) was 3.9 µg/mL (≈ 10.2 µM) and the MIC (Klebsiella pneumoniae) was 1 µg/mL (≈ 2.61 µM). The MIC (Escherichia coli [6]) was 2 µg/mL, the Ratio (Escherichia coli [7]) was 2 - 4 and the “beta t1/2” value (Mus musculus [21]) was 3.1 h. For the same molecule, the AUC (Mus musculus [22]) was 2.93 µg·h/mL, the Vdss (Mus musculus [23]) was 7.6 L/kg and the Fu [8] was 0.21. The MIC50 (Escherichia coli [10]) was 0.5 µg/mL (≈ 1.3 µM), the MIC90 (Escherichia coli [10]) was 2 µg/mL (≈ 5.22 µM) and the MIC (Escherichia coli [10]) was 0.25 to 8 µg/mL (≈ 0.652 to 20.9 µM). For the same molecule, the MIC50 (Escherichia coli [11]) was 0.5 µg/mL (≈ 1.3 µM), the MIC90 (Escherichia coli [11]) was 2 µg/mL (≈ 5.22 µM) and the MIC50 (Escherichia coli [12]) was 0.5 µg/mL (≈ 1.3 µM). For the same molecule, the MIC90 (Escherichia coli [12]) was 2 µg/mL (≈ 5.22 µM), the MIC (Escherichia coli [12]) was 0.25 to 8 µg/mL (≈ 0.652 to 20.9 µM) and the MIC50 (Escherichia coli [13]) was 0.5 µg/mL (≈ 1.3 µM). The MIC90 (Escherichia coli [13]) was 2 µg/mL (≈ 5.22 µM), the MIC (Escherichia coli [13]) was 0.25 to 8 µg/mL (≈ 0.652 to 20.9 µM) and the MIC50 (Escherichia coli [14]) was 0.5 µg/mL (≈ 1.3 µM). For the same molecule, the MIC90 (Escherichia coli [14]) was 2 µg/mL (≈ 5.22 µM), the MIC (Escherichia coli [14]) was 0.25 to 8 µg/mL (≈ 0.652 to 20.9 µM) and the MIC (Acinetobacter baumannii [15]) was 0.25 to 16 µg/mL (≈ 0.652 to 41.7 µM). The MIC50 (Acinetobacter baumannii [15]) was 2 µg/mL (≈ 5.22 µM), the MIC90 (Acinetobacter baumannii [15]) was 16 µg/mL (≈ 41.7 µM) and the MIC50 (Acinetobacter baumannii [16]) was 2 µg/mL (≈ 5.22 µM). It also gave an MIC90 (Acinetobacter baumannii [16]) of 16 µg/mL (≈ 41.7 µM), an MIC50 (Acinetobacter baumannii [17]) of 2 µg/mL (≈ 5.22 µM) and an MIC90 (Acinetobacter baumannii [17]) of 16 µg/mL (≈ 41.7 µM). The MIC50 (Acinetobacter baumannii [18]) was 2 µg/mL (≈ 5.22 µM), the MIC90 (Acinetobacter baumannii [18]) was 16 µg/mL (≈ 41.7 µM) and the MIC50 (Acinetobacter baumannii [19]) was 2 µg/mL (≈ 5.22 µM). The MIC90 (Acinetobacter baumannii [19]) was 16 µg/mL (≈ 41.7 µM), the MIC50 (Acinetobacter baumannii [20]) was 2 µg/mL (≈ 5.22 µM) and the MIC90 (Acinetobacter baumannii [20]) was 16 µg/mL (≈ 41.7 µM).
